Reference: the EternaBench riboswitch data

Tested on: MS2 coat protein
Assay: apparent Kd, MS2 coat protein; higher = weaker binding; RNA-MaP array; FMN 200 µM where present
In short: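 Designs on Illumina sequencing-chip clusters, transcribed by stalled E. coli RNA polymerase, were exposed to SNAP-549-labelled MS2 coat protein in doubling steps from 0.7 or 1.5 nM up to 3 µM, without and then with constant ligand. The buffer held 100 mM Tris-HCl pH 7.5, 80 mM KCl, 4 mM MgCl2, BSA, DTT, yeast tRNA and Tween-20. Apparent Kd values are medians of filtered per-cluster binding-curve fits to green signal normalised to red-channel RNA signal and control-cluster median Fmax.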

[1] = designed as: OFF switch for flavin mononucleotide, no ligand
[2] = ligand present: flavin mononucleotide, designed as: OFF switch for flavin mononucleotide
[3] = designed as: ON switch for flavin mononucleotide, no ligand
[4] = ligand present: flavin mononucleotide, designed as: ON switch for flavin mononucleotide

Sequence | apparent Kd [1] | apparent Kd [2] | apparent Kd [3] | apparent Kd [4]
AUUAUGUAAGGAUAUCUUACAUGUGACUUCGGUCACUGUCAAGAGAAGGUACAUGAGGAUCACCCAUGUAUGAC | 14 nM | 16.3 nM | – | –
AGAUAACACCAGAAGGACAUGAGGAUCACCCAUGUAGGAUAUGGGCAUCACUCGAGAAAGAAAAGACCAAGUGGACACGCGGUC | – | – | 117 nM | 10.7 nM
GAUGAGGUAGGAUAUACGAGAAUAUAGGGUAGAUAUAUAACACAUGAGGAUCACCCAUGUAGAAGGACCAGUAG | 38.4 nM | 89.9 nM | – | –
UGUCGGAGCAGAGGAUAUUACAUGAGGAUCACCCAUGUAUGAACCAAUAGCUGGAAACAGCACUGUAAGAAGGCUGCUCCGACA | 8.67 nM | 96.2 nM | – | –
AGAUGACGAUGUCAUCUUCGUCGGACAUGAGGAUCACCCAUGUAGGAUAUGCUACUCAAAGAGUAGCAGAAGGACAUGUGUCUU | 24.6 nM | 92.1 nM | – | –
UAUUUGUCAGGAUAUGAGUCGUAGAACAAUAGUACUACGUCUCAGAAGGGACAUGAGGAUCACCCAUGUGCCUC | 25.5 nM | 217 nM | – | –
UUGGACGUCGUAGGAUAUGUAGGAUAUGCCUACAUGAGGAUCACCCAUGUUGACAUGGAAGAAGGACAGAAGGACGAUGUCCAU | – | – | 108 nM | 6.64 nM
AAUCGGGAGCAGAAGGCAUGUCAAAAGACAUGAGGAUCACCCAUGUAUAAAAGGCGAAAGCCGCAUGAGGAUAUGCUCCCGUAA | – | – | 29.4 nM | 5.81 nM
UCUCUUCUGUAGAAGGCCCAACUUGUGAAGGCAACGAUGCUAUAGAAGUAGGGAGGAUAUACAUGAGGAUCACCCAUGUAGGAA | 9.28 nM | 13.4 nM | – | –
UAGUAUUAGCGAGGAUAUCGUAUGUUCAAUUUUUUAUAUUGUUUACAUGAGGAUCACCCAUGUUACGAGAAGGCGCAUGGGAUU | – | – | 466 nM | 85.8 nM
AGGAUAGGAAACUUUGUCCAUUGUACAGAAGGCCAACAUGAGGAUCACCCAUGUAAGAAAAGGAUGGAGGAUAUGUAUAGGGCC | – | – | 25.8 nM | 12.3 nM
AAAAAGCGAGGAUAUACAUGAGGAUCACCCAUGUAAAAAAAAAGAGAUGAAACAUCAUGUAGAAGGCGCAAAAA | 211 nM | 134 nM | – | –
AACAGUACAGGAUAUACAUGAGGAUCACCCAUGUGAUCAUCAAGUGCCGUAGCACGAAGUAGAAGGGUACUGGA | 207 nM | 57 nM | – | –
AGUGUCAUCGAGAAGGCCUCAUGAACAUGAGGAUCACCCAUGUAAGAUGGGAGGAUAUCGAUGAUACAGCUACGUUUCGUAGCA | – | – | 51.1 nM | 31.9 nM
UUUAUUUAGGCAGGAUAUACAUGUAUAUAUAUUUCUUUAUAUCUUAUUACAUGAGGAUCACCCAUGUAGAAGGGCCUUCUUAUA | 26.7 nM | 30.6 nM | – | –
AUCAUGAGAGGAUAUACAUGAGGAUCACCCAUGUUGUUAACACCAUGAGCUCAUUUACGUAGAAGGCUCAUUUG | 28.1 nM | 51.9 nM | – | –
GCGUUCUUGUAGAAGGUACAUACAAUAUCUUUUUAACACAUGACACAUGAGGAUCACCCAUGUUGUAAGGAUAUACAUGAACGC | – | – | 6.8 nM | 6.91 nM
UGUAUGGACAGAGGAUAUGCCGGUAGGAUCUACUAUCGAAGAAUCCUCACAUGAGGAUCACCCAUGUAGAAGGCUGUCCAUACU | 9.36 nM | 42.8 nM | – | –
UCAUAUAUACAAGGAUAUCAAUGAUUUAUAGAUCCUACAUGAGGAUCACCCAUGUUUUUAUAUUUUGAGAAGGUGUAGUGUCUU | – | – | 214 nM | 333 nM
AUCGGGAGAGGAUAUACAUGAGGAUCACCCAUGUUGGGAACAUCGGUUUGUUAGUUGCGUAGAAGGCUCGGGCG | 46.4 nM | 66.3 nM | – | –
GGGCUGGUAACAGGAUAUCGUGCCUGGCCGGAUUACAUGAGGAUCACCCAUGUCGUUGGAACCAACGAGAAGGGUUGCCUCCCA | – | – | 371 nM | 102 nM
AUGAGGUUAGGAUAUACAUGAGGAUCACCCAUGUUGAAGGGUUAGGUAGGCGGAGCUGGUAGAAGGAACGGAGC | 57.3 nM | 36.9 nM | – | –
UGGUUGGGAGGAUAUCCAAUAUAUGACAUGAGGAUCACCCAUGUUUCCACUCGUACCUCCGGAGAAGGCCCUUCCU | 22.8 nM | 21.6 nM | – | –
AAAAUGAGUCAAGGAUAUCCGAGCAGAAUGCUAGGAGAAGGUGACAUGAGGAUCACCCAUGUCUCUCCGAGCAUGGUAUUCUCA | 27.1 nM | 31.9 nM | – | –
AUACACUUUCGAGGAUAUCGGUGAUAAAUUUUACGAGAAGGCGAUAAAAGAUAUAAUCUUAUAUACAUGAGGAUCACCCAUGUU | – | – | 27.3 nM | 25.1 nM
GGAGCUCCUGACAUGAGGAUCACCCAUGUUCAAUUAUUAAAUCAGGAUAUCGUCUCGAAACGAGACGAGAAGGGAUAUGCUCCU | – | – | 5.89 nM | 6.2 nM
GGAUAGGACACAGGAUAUACGUGCUAGAGAUACUAGCAAAAUUUCCUCACAUGAGGAUCACCCAUGUAGAAGGCUGUCCUAUCG | 6.15 nM | 5.95 nM | – | –
UAUUAAUACGAAGGAUAUGGUUACAUGAGGAUCACCCAUGUAUGUAUAUUGAUCUAGAUUUUUAACCAGAAGGUCGUGAGUAAA | 34.9 nM | 59 nM | – | –

Sequence | apparent Kd [1] | apparent Kd [2] | apparent Kd [3] | apparent Kd [4]
UGAACUUCAGAGAAGGUCGAACGGCAACGGUUCGAAGGAUAUCUGGAAACAUGAGGAUCACCCAUGUAACCGGGUGGAUGUCCU | 58.9 nM | 291 nM | – | –
ACUGCAUAGUCAGGAUAUGCAAAAGCAGAUGCAAAGCAUCUGAACAACACAUGAGGAUCACCCAUGUAGAAGGGACUGUGCAGU | 23.3 nM | 22.4 nM | – | –
UAUAUAAUAUUUCACAUGAGGAUCACCCAUGUACAUGGGAUAGAGGAUAUACAAAUAUUAGUGGUGUAGAAGGUUAAUAUAUAU | 158 nM | 101 nM | – | –
CUAUGAAGAAUAGGAUAUUCGAUCAUGAGGAUAGAAGAAGGGUUACAUGAGGAUCACCCAUGUAUGCACAUGAGGAUCCCUUAG | 167 nM | 195 nM | – | –
GUCAGCUCGUGAGGAUAUACAACACUGCUUCGGCAGUGUAUUAAGAUCACAUGAGGAUCACCCAUGUAGAAGGCACGAGCUGUU | 13.8 nM | 305 nM | – | –
GGGUACAUGGGAGGAUAUCCUCAAGAGACAUGAGGAUCACCCAUGUAUUAUAAGCCUAAUGGCAUGGAGAAGGCCCAUGUACCG | – | – | 397 nM | 69.7 nM
GGUCCGCACUAGAAGGGUGACAUGAGGAUCACCCAUGUGCACUUCCGCUCUUAGCGGAAAGUGCCACAGGAUAUAGUGUGGAUU | – | – | 80.6 nM | 20.3 nM
AGCAUGUAAGGAUAUGCAAGUGGUAUGGAUCGUACCAGAAAGCAGAAGGUACAUGAGGAUCACCCAUGUGCUCC | 29.2 nM | 67.5 nM | – | –
CCCUCAACAUGAGGAUCACCCAUGUAGGAUAUCGCUAUUGUAAUCAUGAAACAUGAUUACAAUAGCGAGAAGGACAUAUGUGGG | 106 nM | 49.8 nM | – | –
AAGUAUAGAGGAUAUAGUAGUUACAACAUGAGGAUCACCCAUGUUCUUCAUAACGUAGUUCUAGAAGGCUGAUAAA | 183 nM | 271 nM | – | –
GCAGCACAUGAGGAUCACCCAUGUCUUCGGAGUCGAGGAUAUGGUCACUGUAAACAGUGGCCAGAAGGCGAGUUGC | – | – | 31.7 nM | 27.2 nM
AGGUUGUGAGGAUAUUAGUUUUAUGAUUGGAGGAGUUUGGCUGAGAAGGCACAUGAGGAUCACCCAUGUAGAUC | 61.9 nM | 124 nM | – | –
CACCGUAACAGAGGAUAUGAUACAUGAGGAUCACCCAUGUAAUAAAUGAGAAUUUCGAAUGUACCUCAGAAGGCUGGAACCGGC | 45.7 nM | 96.6 nM | – | –
UUCAAAUUCGUAGGAUAUGUAUAAAUUUUCUACAUGAGGAUCACCCAUGUUUCCAUUUUAAAUUGACAGAAGGACGUAAUCUAA | – | – | 30 nM | 9.73 nM
AAUAACAGAGGAUAUACGAAAAUAAGCGGAAACGCAAAGGGACAUGAGGAUCACCCAUGUAGAAGGCUGGAUAA | 32.6 nM | 183 nM | – | –
UGGACGGGAGGAUAUACAUGAGGAUCACCCAUGUAAAAUUGUAUAAUAUAUAGUUCGUGUAGAAGGUUUGUUUU | 49.6 nM | 44.7 nM | – | –
UUGUGAGAGCAGGAUAUCUUAUUUUUUUUUUGUGGAGAAGGGCUGACAUGAGGAUCACCCAUGUGGUCCUAGAU | 28.4 nM | 33.5 nM | – | –
CGCCAUUUAACAACGGCGCGGUCGAGAAGGGUACAUGAGGAUCACCCAUGUCACGUUCCUCCUGUACAGGAUAUCGUACGGGUA | 67 nM | 146 nM | – | –
ACAUGAGGAUCACCCAUGUAGAAUGAAGAAGGUAGUUACUUGAGACUCACCCAUGUACAUAGGACUAAGGAUAUUCUAAUAAUU | – | – | 14.5 nM | 8.5 nM
CGUGACGACAUAGGAUAUUGAUACAUGAGGAUCACCCAUGUCACCCAUUUAUCUCUAAGUGUUGACAAGAAGGAUGUGGUCACG | – | – | 10.1 nM | 9.33 nM
UCAGGCUUCGAGAAGGACAUGAGGAUCACCCAUGUUAAUUAGAAGCAGCCGUGAGGCUGCAUCAUGUAGGAUAUCGGAGUCUGC | 7.16 nM | 24.8 nM | – | –
GGACGUCACAUUUACAUGAGGAUCACCCAUGUCUCUUGACAUGAGGAUAUGGAUCCUAAUUGGAUCCAGAAGGCAUGGACGUCC | – | – | 1130 nM | 153 nM
AAGACUAGAGGAUAUACAUGAGGAUCACCCAUGUAACUGUCAGGUGACUGACGGAAAAGUAGAAGGCUAGUCAA | 16.6 nM | 20 nM | – | –
UGGUACUAGAGAGGAUAUGGGAAGAUACAUGAGGAUCACCCAUGUUUAAGAAUGCCGAGAGGCAACUAGAAGGCCCUAGUACCU | – | – | 490 nM | 31.5 nM
AUUUAUGGCCAGAAGGACAUGAGGAUCACCCAUGUAGGAUAUGGACGAUUUUGCUCGGCGGUUCGUUAAGAAAGCACCGGUGGU | – | – | 16.5 nM | 7.39 nM
UUAAAUCAUGUAGGAUAUGCAUGGCGAAGCUACGCAGAAGGACAUGAGGAUCACCCAUGUUAUAGCUACUGAGUUCAGUGGCAA | 107 nM | 231 nM | – | –
CUGGUUGUCGUAGGAUAUGUAGGAUAUUCCUACAUGAGGAUCACCCAUGUUCGCAUGGAAGAAGGACAGAAGGACGAUGACCAG | – | – | 621 nM | 24.9 nM
